Hits are enriched below; roughly 3.1% of the tested compounds scored in any of these assays.
HSF1 inhib = HSF1 inhibition | AID 2098 | activity change, negative = inhibition, % at 7.5 µM (by protocol) | 300,000 tested, 0.77% active | NIH3T3-HGL HSE-luciferase, MG132-induced, luminescence 8 h; hits give low values;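 active = more than half of replicate wells show activity change below -50%, luminescence cut by over half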;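 also: luciferase reports HSF-1 transcriptional activity via heat shock element; 0% = median of DMSO wells and -100% = zero luminescence signal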
HKDC1 inh = blocks human hexokinase HKDC1 activity | Q2TB90 | recombinant HKDC1, G6PDH/diaphorase resazurin coupled fluorescence | inhibition, % at 20 µM | 340,000 tested, 0.16% active;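 active = inhibition above about 35% when tested at 20 µM, limit read from the data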;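 also: plate controls were DMSO wells with enzyme for no effect and DMSO wells lacking enzyme for full effect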
Target sequence (Q2TB90 whole entry, looked up): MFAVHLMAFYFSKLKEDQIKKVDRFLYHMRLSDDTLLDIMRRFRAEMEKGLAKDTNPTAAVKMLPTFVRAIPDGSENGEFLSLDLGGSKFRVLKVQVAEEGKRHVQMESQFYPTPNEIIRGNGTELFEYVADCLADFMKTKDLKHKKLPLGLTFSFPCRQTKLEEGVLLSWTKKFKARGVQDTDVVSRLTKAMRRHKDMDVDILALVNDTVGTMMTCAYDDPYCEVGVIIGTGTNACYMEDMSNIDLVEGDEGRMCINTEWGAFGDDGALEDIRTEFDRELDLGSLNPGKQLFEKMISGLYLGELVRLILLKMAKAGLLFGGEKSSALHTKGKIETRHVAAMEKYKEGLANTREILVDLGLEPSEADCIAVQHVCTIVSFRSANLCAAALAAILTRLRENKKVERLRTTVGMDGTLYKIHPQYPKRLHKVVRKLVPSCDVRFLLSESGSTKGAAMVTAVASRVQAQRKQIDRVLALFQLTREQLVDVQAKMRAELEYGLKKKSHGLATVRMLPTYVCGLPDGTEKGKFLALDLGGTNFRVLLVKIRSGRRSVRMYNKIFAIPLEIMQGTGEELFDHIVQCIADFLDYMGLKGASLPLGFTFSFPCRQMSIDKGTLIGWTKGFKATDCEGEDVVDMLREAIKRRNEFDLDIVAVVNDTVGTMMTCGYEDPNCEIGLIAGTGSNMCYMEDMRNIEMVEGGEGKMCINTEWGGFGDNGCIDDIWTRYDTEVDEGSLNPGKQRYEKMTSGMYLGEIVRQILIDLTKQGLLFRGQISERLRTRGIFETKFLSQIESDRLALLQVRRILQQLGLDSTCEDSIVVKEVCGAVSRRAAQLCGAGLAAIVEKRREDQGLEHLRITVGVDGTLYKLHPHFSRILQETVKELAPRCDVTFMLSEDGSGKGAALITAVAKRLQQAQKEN
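Test system: Recombinant HKDC1 (HK5) hexokinase enzyme, produced in-house | Input: HKDC1 at 5 µg/mL | Buffer or medium: Tris pH 8.0 buffer with MgCl2, Tween-20, BSA, BME | Schedule: 90 min reaction incubation at room temperature, dark | Technique: Resazurin-to-resorufin fluorescence via G6PDH and diaphorase coupling, 525/613 nm | Controls: DMSO wells with and without enzyme mix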
Tb hexokinase = T. brucei hexokinase 1 inhibition; recombinant TbHK1, G6PDH-coupled NADH A340; inhibition, % at 10 µM; 220,000 tested, 0.11% active; AID 1430;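 active = inhibition of 50% or more in the single-dose primary screen; inactive = inhibition below 50%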
HSF1 activator = increases HSF-1 driven luciferase reporter signal. NIH3T3-HGL HSF-1 luciferase reporter, MG132, 8 h; 100% = twice DMSO control signal. activation, % at 9 µM. 300,000 tested, 1.7% active. AID 504408;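 active = mean replicate activation of at least 50% with a set share of replicates each reaching 50%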;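 also: 0% = median of the neutral control wells and 100% = twice that signal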
HSP90 inh = HSP90 refolding inhibition in rabbit reticulocyte lysate; luciferase refolding luminescence, 3 h; inhibition, % at 5.6 µM; 290,000 tested, 0.91% active;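 active = inhibition above the screen-wide mean plus 3 SD, computed separately per campaign, cut at about 16% in these data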;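 also: 0% = DMSO wells and 100% = 60 µM geldanamycin wells; inhibitors lower the luminescence because luciferase stays unfolded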
Hsp70 activator = switches on Hsp70 transcription | HeLa Hsp70 promoter luciferase reporter, luminescence; scaled: vehicle 0, proteasome-inhibitor control 100% | activation, % at 10 µM | 200,000 tested, 0.04% active;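 active = activation above the mean across all tested compounds plus 3 SD, cutoff set per campaign, cut at about 5.5% in these data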;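 also: 100% = MG132 at 30 µM as the positive control and 0% = DMSO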
* = called active by the depositor; . = no result given.

SMILES	HSF1 inhib	HKDC1 inh	Tb hexokinase	HSF1 activator	HSP90 inh	Hsp70 activator
CCCNC(=O)Cn1c(=O)/c(=C/c2ccc(-c3ccc([N+](=O)[O-])cc3)o2)s/c1=C\C(=O)C(C)(C)C	.	0.0	.	.	.	.
COc1ccc(-c2ccc(C(=O)O)o2)c([N+](=O)[O-])c1	-0.2	-3.4	-7.4	-0.3	3.8	-0.2
Cc1nnc(NCc2ccco2)s1	-6.9	0.4	3.1	6.5	0.6	0.0
CC(=O)Nc1cccc(N)c1	.	-1.8	.	.	.	.
O=C1NCC2=C1C(c1ccc(Br)cc1)Nc1ccccc1N2 (centres undefined)	28.1	4.0	-9.8	50.7*	1.1	-0.1
O=[N+]([O-])c1ccc(O)c(C=Nc2cccc3ncccc23)c1	24.3	14.0	-25.3	38.9	6.1	0.0
CCc1[nH]nc2c1C(c1ccsc1)C(C#N)=C(N)O2 (centres undefined)	15.7	-4.6	-1.3	52.8*	-1.6	-0.1
CCN(CC)Cc1c(C(=O)N/N=C/c2cccc(OCc3cccc(Cl)c3)c2)nnn1-c1nonc1N	25.2	2.9	.	57.3*	-1.6	.
CC(=Nc1ccc(Br)cc1)c1sc2ccccc2c1O	42.1	-2.7	-4.6	59.8*	-1.6	.
COc1ccccc1N1CCN(Cc2cc(Br)c(O)c3ncccc23)CC1	-80.5*	-27.1	-4.6	-83.8	4.5	-0.5
O=C(Cn1c(=O)c2cccn2c2ccccc21)NCc1cccc(F)c1	8.9	-3.8	.	22.9	3.8	.
CCCCOc1ccc(S(=O)(=O)N2CCCCCC2)cc1	37.4	0.5	9.1	66.0*	-1.8	-0.1
Cc1ccc(F)cc1NC(=O)CSc1nc(Nc2ccccc2)nc(N2CCOCC2)n1	16.0	4.1	.	29.2	3.5	.
Cn1c(NC(=O)/C=C/c2ccccc2)cc(=O)n(C)c1=O	14.8	-14.8	-27.8	28.9	-3.2	0.1
O=C(O)CSc1nc(-c2ccc(Cl)cc2)nc2c1oc1ccccc12	-1.4	0.2	-2.2	11.4	-0.5	-0.2
CC[C@H]1C(Nc2ccccc2)C[C@@H]2CCN3C(=O)CC[C@H]1[C@H]23 (some centres undefined)	.	-2.0	.	.	.	.
CCn1cnc2c1c(=O)n(CC(=O)OC(C)C(N)=O)c(=O)n2Cc1ccccc1 (centres undefined)	-1.6	-6.1	.	-2.5	-0.6	.
O=C(N/N=C/C(Br)=C/c1ccccc1)c1cccs1	107.8	-2.0	-19.9	130.3*	-2.8	0.8
C/C(=N/Nc1ncc(Br)cn1)c1ccc(Br)cc1	9.3	-3.8	.	8.3	-1.8	.
Cc1nn(-c2ccccc2)c(N)c1Sc1cccc([N+](=O)[O-])c1	2.9	2.7	8.0	7.5	-2.6	-0.3
O=C(Nc1ccccc1F)c1ccc([N+](=O)[O-])s1	67.8	-7.6	-17.4	101.5*	0.1	-0.2
Cc1ccc(NC(=O)CCCCCN2C(=O)c3ccccc3C2=O)nc1	9.6	5.1	0.7	53.7*	-5.0	-0.3
c1ccc(CCNc2nc(-c3ccncc3)cs2)cc1	14.8	2.4	-1.5	10.0	-2.8	-0.2
COc1cccc(-c2nc(CS(=O)(=O)CC(=O)Nc3cc(C)ccc3C)c(C)o2)c1	2.1	-3.2	1.8	6.5	0.2	-0.2
Cc1c(Cl)c(C(=O)NC2CCCC2)nn1C	16.9	-2.8	-2.5	60.7*	-1.6	-0.6
SMILES	HSF1 inhib	HKDC1 inh	Tb hexokinase	HSF1 activator	HSP90 inh	Hsp70 activator
COc1ccc(OC)c2c1C(=O)C(Cl)=C(Cl)C2=O	-69.8*	23.6	4.4	-71.4	9.4	.
O=C(Nc1nccs1)c1ccc(COc2ccc(Cl)cc2)o1	36.6	-2.7	7.2	56.5*	-5.5	-0.4
COc1cc(C2C(C(C)=O)=C(O)C(=O)N2Cc2ccccc2)ccc1O (centres undefined)	-8.1	0.8	.	-3.2	6.4	.
Cc1ccc(C)c(NC(=O)COc2coc(CN3CCc4ccccc4C3)cc2=O)c1	-51.1*	1.5	.	-61.7	.	.
O=[N+]([O-])c1ccccc1/C=N/Nc1nccnc1Cl	4.5	-4.8	-29.7	-9.2	-1.9	-0.2
CCN(CC)CCNC(=O)c1cc(Nc2ccc(OC)c(OC)c2)nc2ccccc12	-15.6	-3.2	.	-25.0	-5.1	.
CC(=O)Nc1ccc(OS(=O)(=O)c2ccc(Cl)cc2)cc1	-0.8	-3.8	.	-0.4	-1.8	.
O=C(O)CN1C(=O)/C(=C\c2cc(Br)ccc2OCc2ccc(F)cc2)SC1=S	21.5	22.6	.	69.5*	0.1	.
CCOc1cc(C2NN=C(c3ccccc3)S2)ccc1OCc1ccccc1Cl (centres undefined)	37.5	-5.3	-3.2	53.4*	-4.5	-0.1
Cc1ccc(/C=C2/C(=O)ON=C2c2ccccc2)o1	34.4	10.8	6.0	86.1*	0.7	.
Cc1nn(-c2ccccc2)c(C)c1NC(=O)COc1cc(F)ccc1[N+](=O)[O-]	.	-3.1	.	.	.	.
O=C(Nc1cccc(-c2cn3ccccc3n2)c1)c1cnccn1	16.1	2.6	-2.0	54.2*	9.1	-0.3
CC(C)(C)c1ccc(/C=N/N2C(=O)CSC2=S)cc1	-76.8*	2.9	.	-79.2	3.5	.
COC(=O)C1(Cc2ccc3c(c2)CCC3)Cc2ccc3c(c2C1=O)CCC3 (centres undefined)	.	3.0	.	.	.	.
O=C(/C=C/c1ccc2c(c1)OCO2)c1ccc[nH]1	25.5	-3.1	-26.5	62.3*	6.7	0.4
Cc1cc(C)n2nc(SC(C)C(=O)N3CC(C)OC(C)C3)nc2n1 (centres undefined)	.	-3.4	.	.	.	.
O=S(=O)(c1ccc(Cl)c(NC(=S)N/N=C/c2ccc(O)cc2)c1)N1CCOCC1	12.8	6.7	-13.4	56.1*	-3.2	-0.3
O=C(NN/C(=N/S(=O)(=O)c1ccc(Cl)cc1)c1ccccc1)c1ccc(O)cc1	32.8	-5.8	-8.8	60.5*	2.6	0.0
COC(=O)c1cc(COc2ccc3c4c(c(=O)oc3c2)CCCC4)c(C)o1	-3.6	14.9	3.6	1.2	2.2	-0.2
CSc1cccc(NC(=O)c2ccccn2)c1	12.8	.	1.4	9.6	-1.0	0.2
COc1cc2cc[n+](Cc3ccc([N+](=O)[O-])cc3)cc2cc1OC	-22.4	-2.3	.	-34.4	-1.5	.
COc1ccc(CN(C)C(=O)C2CCN(S(=O)(=O)c3cccs3)CC2)cc1F	.	-3.8	.	.	.	.
O=C(NCCCNC(=O)c1ccccc1F)c1ccco1	-1.3	-8.2	.	3.8	1.8	.
CN(C)c1cccc(F)c1C(=O)NC(=O)Nc1ccc(Cl)cc1	.	-0.5	.	.	.	.
COc1cccc(Nc2nc(N)c([N+](=O)[O-])c(NCc3ccccc3)n2)c1	31.6	1.7	-10.8	70.4*	3.7	.
CCN(CC)S(=O)(=O)c1cc(NC(=O)c2ccc(-n3cncn3)c([N+](=O)[O-])c2)ccc1C	1.4	2.0	.	17.3	-0.8	.
O=C(C1=C[C@H](c2ccc(Br)cc2)C[C@H](OCCCCO)O1)N1CCN(Cc2ccc3c(c2)OCO3)CC1	-53.7*	-1.7	-15.1	-62.2	0.5	0.1
Cc1cccc(COc2ccc(/C=N/NC(=O)c3nnn(-c4nonc4N)c3COc3ccc(F)cc3)cc2)c1	6.4	-5.9	-42.9	5.7	16.1*	.

Screening data as filed in PubChem BioAssay.
